According to ChEMBL document CHEMBL3259616, “New Ianthelliformisamine derivatives as antibiotic enhancers against resistant Gram-negative bacteria” (J Med Chem, 2014):
In brackets after ≈: the same amount, converted by molar mass. Activity calls are given as the source filed them. The rule behind the calls is not given here.

What was measured:
Klebsiella aerogenes [1] = assay: Antibacterial activity against Enterobacter aerogenes EA289 assessed as inhibition of visible growth after 18 hrs incubation by standard broth dilution method; assay type: functional; conditions: EA289, 18 h
How it was run: (§1)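 Broth microdilution per CA-SFM: inoculum 10^5 CFU in 200 μL Mueller–Hinton broth with 2-fold serial dilutions of compound; MIC = lowest concentration with no visible growth after 18 h at 37 °C. Independently repeated at least three times. Strains kept at −80 °C in 15% glycerol and grown routinely in MH broth at 37 °C.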

Pseudomonas aeruginosa [2] = assay: Antibacterial activity against Pseudomonas aeruginosa PAO1 assessed as inhibition of visible growth after 18 hrs incubation by standard broth dilution method; assay type: functional; conditions: PAO1, 18 h; how it was run: as §1
[3] = Cytotoxicity against human fibroblasts assessed as decrease in cell viability after 24 hrs by WST-1 assay; assay type: cell-based; conditions: Fibroblast
How it was run: (§2)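 CHO-K1 (McCoy's 5A) and human fibroblasts (DMEM), both with 10% bovine calf serum, 2 mM glutamine, penicillin/streptomycin, 37 °C, 5% CO2. Seeded, left overnight, then exposed to various compound concentrations in triplicate for 24 h at 37 °C. Washed three times in PBS, 30 min in PBS with 10% WST-1, A450. Viability as % of medium-only control; IC50 by nonlinear regression.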

Staphylococcus aureus = assay: Antibacterial activity against Staphylococcus aureus DSM799 assessed as inhibition of visible growth after 18 hrs incubation by standard broth dilution method; assay type: functional; conditions: DSM799, 18 h; how it was run: as §1
Klebsiella pneumoniae [4] = assay: Antibacterial activity against Klebsiella pneumoniae KPC2 ST258 assessed as inhibition of visible growth after 18 hrs incubation by standard broth dilution method; assay type: functional; conditions: KPC2, 18 h; how it was run: as §1
[5] = Cytotoxicity against CHOK1 cells assessed as decrease in cell viability after 24 hrs by WST-1 assay; assay type: cell-based; conditions: Cricetulus griseus, CHO-K1, 24 h; how it was run: as §2
Klebsiella pneumoniae [6] = assay: Inhibition of multidrug resistance efflux pump in Klebsiella pneumoniae KPC2 ST258 assessed as dose required to restore 2 ug/ml doxycycline-induced inhibition of visible growth after 18 hrs by standard broth dilution method
How it was run: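 Broth microdilution in Mueller-Hinton broth, CA-SFM recommendations. Inoculum 10^5 CFU in 200 μL containing 2-fold serial dilutions of derivative plus doxycycline at 2 μg/mL, 37 °C for 18 h. Antibiotics dissolved in DMSO, up to 5% v/v. Repeated independently at least three times.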

Klebsiella aerogenes [7] = assay: Inhibition of multidrug resistance efflux pump in Enterobacter aerogenes EA289 assessed as dose required to restore 2 ug/ml doxycycline-induced inhibition of visible growth after 18 hrs by standard broth dilution method
How it was run: (§3)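 Broth microdilution in MH broth, inoculum 10^5 CFU in 200 μL, 2-fold serial dilutions of derivative with fixed antibiotic (2 μg/mL). Lowest derivative concentration giving complete inhibition of visible growth after 18 h at 37 °C recorded. Antibiotics dissolved in DMSO. Independently repeated at least three times.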

[8] = system: Pseudomonas aeruginosa PAO1; assay: Inhibition of multidrug resistance efflux pump in Pseudomonas aeruginosa PAO1 assessed as dose required to restore 2 ug/ml doxycycline-induced inhibition of visible growth after 18 hrs by standard broth dilution method; how it was run: as §3
[9] = system: Pseudomonas aeruginosa PAO1; assay: Inhibition of multidrug resistance efflux pump in Pseudomonas aeruginosa PAO1 assessed as dose required to restore 2 ug/ml cefepime-induced inhibition of visible growth after 18 hrs by standard broth dilution method; how it was run: as §3
Pseudomonas aeruginosa [10] = assay: Disruption of outermembrane in Pseudomonas aeruginosa PAO1 assessed as ATP efflux at 2 mM by bioluminescence method; assay type: functional
How it was run: (§4)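 After 5 min an aliquot was vortexed, luciferin–luciferase added and luminescence read for 5 s. ATP quantified with an internal standard; maximal release set with 0.02% […].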

Pseudomonas aeruginosa [11] = assay: Disruption of outermembrane in Pseudomonas aeruginosa PAO1 assessed as ATP efflux at 2 to 200 uM by bioluminescence method; assay type: functional, organism-based; how it was run: as §4
[12] = system: Pseudomonas aeruginosa PAO1; assay: Inhibition of multidrug resistance efflux pump in Pseudomonas aeruginosa PAO1 assessed as dose required to restore 2 ug/ml chloramphenicol-induced inhibition of visible growth after 18 hrs by standard broth dilution method; how it was run: as §3
Pseudomonas aeruginosa [13] = assay: Disruption of outermembrane in Pseudomonas aeruginosa PAO1 assessed as ATP efflux at 2 to 200 uM by bioluminescence method in presence of 2 to 50 ug/ml doxycycline; assay type: functional, organism-based; how it was run: as §4
[14] = system: Pseudomonas aeruginosa PAO1; assay: Inhibition of multidrug resistance efflux pump in Pseudomonas aeruginosa PAO1 assessed as depolarization by spectrofluorometry
How it was run: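 PAO1 grown 24 h at 37 °C in MH broth, washed twice in buffered 250 mM sucrose with 5 mM MgSO4. Loaded with 3 μM 3,3-diethylthiodicarbocyanine iodide for 1 h at 37 °C, then derivative added at various concentrations. Fluorescence read at 0–21 min intervals. Maximum taken as 3 μM dye alone in buffer.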

Pseudomonas aeruginosa [15] = assay: Disruption of outermembrane in Pseudomonas aeruginosa PAO1 assessed as rate of nitrocefin hydrolysis at 500 uM spectrophotometrically; assay type: functional, organism-based
How it was run: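 PAO1 grown in MH broth at 37 °C to OD600 0.5; then room temperature. Cells centrifuged and washed once in 20 mM potassium phosphate pH 7.2 with 1 mM MgCl2, then exposed to compound. Nitrocefin added to final 50 μg/mL as periplasmic β-lactamase substrate; hydrolysis followed as rising absorbance at 490 nm against untreated control.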

Structure (SMILES) | MIC (Klebsiella aerogenes [1]) [µM] | MIC (Pseudomonas aeruginosa [2]) [µM] | IC50 [3] [µM] | MIC (Staphylococcus aureus) [µM] | MIC (Klebsiella pneumoniae [4]) [µM] | IC50 [5] [µM] | Activity (Klebsiella pneumoniae [6]) [µM] | Activity (Klebsiella aerogenes [7]) [µM] | Activity [8] [µM] | inhibition [8] | Activity [9] [µM] | Activity (Pseudomonas aeruginosa [10]) [%] | inhibition (Pseudomonas aeruginosa [11]) | Activity [12] [µM] | inhibition (Pseudomonas aeruginosa [13]) | inhibition [14] | inhibition (Pseudomonas aeruginosa [15])
CO/N=C(\C(=O)N[C@@H]1C(=O)N2C(C(=O)[O-])=C(C[N+]3(C)CCCC3)CS[C@H]12)c1csc(N)n1 [CEFEPIME] | 52 (≈ 25 µg/mL) | 26 (≈ 12.5 µg/mL) |  |  |  |  |  |  |  |  |  |  |  |  |  |  | 
COc1c(Br)cc(/C=C/C(=O)NCCCN(C)CCCN)cc1Br | > 200 | 200 (≈ 92.6 µg/mL) | 24 | > 200 | > 200 | 174 |  |  |  |  |  |  |  |  |  |  | 
COc1c(Br)cc(/C=C/C(=O)NCCCCCN)cc1Br | > 200 | > 200 |  | > 200 | > 200 |  | 6.25 | > 100 | > 100 | Dose-dependent effect |  |  |  |  |  |  | 
O=C(N[C@H](CO)[C@H](O)c1ccc([N+](=O)[O-])cc1)C(Cl)Cl [CHLORAMPHENICOL] | > 200 | > 200 |  |  |  |  |  |  |  |  |  |  |  |  |  |  | 
COc1c(Br)cc(/C=C/C(=O)NCCCN(CCCN)CCCN)cc1Br | > 200 | 100 (≈ 50.6 µg/mL) | 345 | 50 (≈ 25.3 µg/mL) | > 200 | 846 | 3.12 | 6.25 | 3.12 | Dose-dependent effect | 0.4 | <16 | inactive | 100 | inactive | Dose-dependent effect | inactive
COc1c(Br)cc(/C=C/C(=O)NCCNCCNCCNCCN)cc1Br | 200 (≈ 101 µg/mL) | 100 (≈ 50.7 µg/mL) | 237 | 50 (≈ 25.4 µg/mL) | > 200 | 573 | 3.12 | 12.5 | 6.25 | Dose-dependent effect | 6.25 |  |  | 100 |  |  | 
COc1c(Br)cc(/C=C/C(=O)NCCNCCNCCN)cc1Br | > 200 | > 200 |  | > 200 | > 200 |  | >100 | > 100 | > 100 | Dose-dependent effect |  |  |  |  |  |  | 
COc1c(Br)cc(/C=C/C(=O)NCCCCN)cc1Br | > 200 | > 200 |  | > 200 | > 200 |  | >100 | > 100 | > 100 | Dose-dependent effect |  |  |  |  |  |  | 
COc1c(Br)cc(/C=C/C(=O)NCCCN2CCCC2)cc1Br | > 200 | > 200 |  | > 200 | > 200 |  | >100 | > 100 | 25 | Dose-dependent effect |  |  |  |  |  |  | 
COc1c(Br)cc(/C=C/C(=O)NCCN)cc1Br | > 200 | > 200 |  | > 200 | > 200 |  | 50 | > 100 | > 100 | Dose-dependent effect |  |  |  |  |  |  | 
COc1c(Br)cc(/C=C/C(=O)NCCCN2CCOCC2)cc1Br | > 200 | > 200 |  | > 200 | > 200 |  | >100 | > 100 | > 100 | Dose-dependent effect |  |  |  |  |  |  | 
COc1c(Br)cc(/C=C/C(=O)NCCCCNCCCN)cc1Br.Cl.Cl | > 200 | 200 | 33 | 200 | > 200 | 108 | 3.12 | 6.25 | 3.12 | Dose-dependent effect | 3.12 |  |  | 100 |  |  | 
C[C@H]1c2cccc(O)c2C(=O)C2=C(O)[C@]3(O)C(=O)C(C(N)=O)=C(O)[C@@H](N(C)C)[C@@H]3[C@@H](O)[C@@H]21 [DOXYCYCLINE] | 56 (≈ 24.9 µg/mL) | 112 (≈ 49.8 µg/mL) |  | < 3 |  |  |  |  |  |  |  |  |  |  |  |  | 
COc1c(Br)cc(/C=C/C(=O)NCCCOCCCCOCCCN)cc1Br | > 200 | > 200 |  | > 200 | > 200 |  | >100 | > 100 | > 100 | Dose-dependent effect |  |  |  |  |  |  | 
COc1c(Br)cc(/C=C/C(=O)NCCCNCCCCNCCCN)cc1Br [IANTHELLIFORMISAMINE A] | > 200 | 200 (≈ 104 µg/mL) |  | 200 (≈ 104 µg/mL) | > 200 |  | >100 | > 100 | 12.5 | Dose-dependent effect |  |  |  |  |  |  | 
COc1c(Br)cc(/C=C/C(=O)NCCCN2CCN(CCCN)CC2)cc1Br | > 200 | > 200 |  | 6.25 (≈ 3.24 µg/mL) | > 200 |  | >100 | > 100 |  |  |  |  |  |  |  |  | 
COc1c(Br)cc(/C=C/C(=O)NCCCNCCCNCCCNC(=O)/C=C/c2cc(Br)c(OC)c(Br)c2)cc1Br | 100 (≈ 82.4 µg/mL) | 25 (≈ 20.6 µg/mL) | 237 | 12.5 (≈ 10.3 µg/mL) | 12.5 (≈ 10.3 µg/mL) | 663 | 12.5 | 12.5 | 3.12 | Dose-dependent effect | 1.6 |  |  | 12.5 |  |  | 
COc1c(Br)cc(/C=C/C(=O)NCCCN)cc1Br | > 200 | 100 (≈ 39.2 µg/mL) |  | > 200 | > 200 |  | 100 | > 100 | 100 | Dose-dependent effect |  |  |  |  |  |  | 
COc1c(Br)cc(/C=C/C(=O)NCCCNCCCCN)cc1Br.Cl.Cl | 100 | > 200 | 129 | > 200 | > 200 | 1660 | 3.12 | 25 | 12.5 | Dose-dependent effect | 0.8 |  |  | 200 |  |  | 
